Screening results: PubChem BioAssay, several laboratories
PHOSPHO1 inh: PHOSPHO1 (human) inhibition; Q8TCT1; recombinant PHOSPHO1, absorbance phosphatase assay; inhibition, % at 13.3 µM; 290,000 tested, 1.1% active; in the data active = inhibition above about 60%
APOBEC3A inh: human APOBEC3A DNA deaminase inhibition; 330,000 tested, 0.41% active; recombinant A3A, FAM/TAMRA ssDNA deamination fluorescence; inhibition, % at 20 µM; AID 493011; P31941;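 active = at least 40% inhibition at 20 µM here, with at most 30% in a related deaminase screen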
Tb MetRS inh: blocks T. brucei methionyl-tRNA synthetase activity; purified T. brucei MetRS, ATP depletion, Kinase-Glo luminescence; inhibition, % at 11.9 µM; 360,000 tested, 0.4% active;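 active = inhibition above a per-plate cutoff of the control wells' mean inhibition plus 3 SD, cut at about 5.5% in these data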
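Dosing: 11.9 µM single point; system: parasite MetRS enzyme; technique: luminescence of leftover ATP; times: 15 min enzyme-compound preincubation, 2 h reaction, 10 min detection, 25 °C; replicates: each compound tested once; read-out basis: percent inhibition relative to median high and low control wells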
A3G deaminase: blocks human APOBEC3G single-stranded DNA deamination. inhibition, % at 20 µM. recombinant A3G, ssDNA deamination FAM/TAMRA fluorescence. Q9HC16. 330,000 tested, 0.28% active;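 active = inhibition of at least 40% at 20 µM, with no more than 30% in the related APOBEC3A deaminase screen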
Target sequence (Q9HC16 whole entry, looked up): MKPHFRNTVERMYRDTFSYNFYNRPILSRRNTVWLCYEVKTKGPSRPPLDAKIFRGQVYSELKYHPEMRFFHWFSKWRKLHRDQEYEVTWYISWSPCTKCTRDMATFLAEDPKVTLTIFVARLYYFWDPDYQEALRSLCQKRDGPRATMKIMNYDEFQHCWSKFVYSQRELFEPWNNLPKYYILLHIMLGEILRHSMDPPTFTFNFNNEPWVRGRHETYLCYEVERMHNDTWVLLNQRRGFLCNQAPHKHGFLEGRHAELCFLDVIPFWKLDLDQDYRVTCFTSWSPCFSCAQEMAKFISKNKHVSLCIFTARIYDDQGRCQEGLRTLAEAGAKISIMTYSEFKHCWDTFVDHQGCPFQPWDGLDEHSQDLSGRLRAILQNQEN
pCIP destab: p/CIP protein destabilization; Q05BA5; F442A p/CIP-EGFP cells, EGFP fluorescence, 16 h; decrease of EGFP signal, % at 10 µM; 290,000 tested, 0.01% active;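 active = EGFP signal decrease of at least 30% at 10 µM or well 3 SD below plate mean, unless failing retest; inactive = the rest, including hits failing retest or dose response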
Tb MetRS conf: Trypanosoma brucei MetRS inhibition confirmed. inhibition, % at 11.9 µM. 1,400 tested, 93% active. shares compounds with Tb MetRS inh. T. brucei MetRS enzyme, luminescence (ATP depletion); in the data active = inhibition above about 7%
Jurkat tox: Jurkat T cell cytotoxicity for MetRS hits | shares compounds with Tb MetRS inh | AID 624413 | inhibition, % at 8.3 µM | Jurkat cells viability, ATP luminescence | 1,400 tested, 12% active; in the data active = inhibition above about 15%
TbMetRS FP orth: orthogonal test for Trypanosoma brucei MetRS inhibitors. inhibition, % at 11.9 µM. purified T. brucei MetRS, fluorescence polarization. 1,400 tested, 44% active. shares compounds with Tb MetRS inh; in the data active = inhibition above about 17%
Each line names hits and unclear results; the compound was inactive in the other large screens (follow-up assays come after a bar, where shown). In the library only some 1.8% were active in any assay of this set; here they are far more common.

CC1(Oc2cccc(C#N)c2)CCN(Cc2ccccc2OC(F)F)C1 (stereo not given)	none (no result: PHOSPHO1 inh, APOBEC3A inh, A3G deaminase, pCIP destab)
Cc1ccc2nc(SC(C)C(=O)NCc3ccc4c(c3)OCO4)[nH]c2c1 (stereo not given)	Tb MetRS inh 13.2 | Tb MetRS conf 35.2 | Jurkat tox inactive | TbMetRS FP orth inactive
Cc1cc(C(=O)CSc2nnc(Cc3ccccc3)o2)c(C)n1Cc1ccc2c(c1)OCO2	none
Cc1ccc(SCC(=O)Nc2cccc(NC(=O)c3ccco3)c2)cc1	none
O=S(=O)(Nn1c(O)c(C=C2N=c3ccccc3=N2)sc1=S)c1ccccc1	Tb MetRS inh 55 | Tb MetRS conf 65 | Jurkat tox inactive | TbMetRS FP orth 39
CCOc1ccc(C(=O)Nc2cc(-c3nc4ccccc4[nH]3)ccc2Cl)cc1[N+](=O)[O-]	Tb MetRS inh 7.7 | Tb MetRS conf 14 | Jurkat tox inactive | TbMetRS FP orth inactive
CC(Sc1ccc(Cl)cc1)C(=O)NCc1ccc2c(c1)OCO2 (stereo not given)	none
CCCC[n+]1ccn(-c2nc3ccccc3nc2[N-]S(=O)(=O)c2ccc(Cl)cc2)c1	none
CC(=O)c1cccc(NC(=O)Cn2cnc(S(=O)(=O)N3CCCCC3)c2)c1	none
O=C(O)CN1C(=O)/C(=C\c2ccc(OC(=O)c3ccco3)cc2)SC1=S	Tb MetRS inh 8.8 | Tb MetRS conf 26.9 | Jurkat tox inactive | TbMetRS FP orth inactive
O=C(Nc1cccc2ncccc12)c1ccc(Br)c([N+](=O)[O-])c1	Tb MetRS inh 31.0 | Tb MetRS conf 56.4 | Jurkat tox 21.6 | TbMetRS FP orth 35.2
COc1ccc2nc(SCC(=O)C(C)(C)C)[nH]c2c1	none
COc1ccc(CNC(=O)CSc2nc3ccc(C)cc3[nH]2)cc1	Tb MetRS inh 28.5 | Tb MetRS conf 48.3 | Jurkat tox inactive | TbMetRS FP orth 20.8
NC(=NCCc1c[nH]c2ccccc12)NC(=O)c1ccc(Cl)cc1	Tb MetRS inh 28.9 | Tb MetRS conf 34.9 | Jurkat tox inactive | TbMetRS FP orth inactive
CCOC(=O)CSc1ccc(-c2nc3ccccc3[nH]2)cn1	Tb MetRS inh 9.2 | Tb MetRS conf 19 | Jurkat tox inactive | TbMetRS FP orth inactive
CCOC(=O)c1nn(-c2ccccc2C)c(=O)c2c(N)scc12	none
COc1ccc(C2CC(c3cccc(Cl)c3)n3nc(N)nc3N2)cc1 (stereo not given)	none
Cc1[nH]ccc(=O)c1OCc1ccccc1	none
COc1ccc(S(=O)(=O)NNC(=O)c2cc3cc4ccccc4nc3s2)cc1	Tb MetRS inh 5.8 | Tb MetRS conf 14.1 | Jurkat tox inactive | TbMetRS FP orth inactive
Cn1c(=O)n(C)c2cc(S(=O)(=O)NCC(=O)O)ccc21	none
CNC(=O)c1ccc(NC(=O)CC23CC4CC(CC(C4)C2)C3)cc1	none
O=C(/C(=C/c1ccccc1)c1ccccc1)N1CCCCC1	none
Cc1ccc(NC(=O)N2C3CCCC2CC(NC(=O)C(C)(C)C)C3)cc1 (stereo not given)	none
CN(C)S(=O)(=O)c1cccc(NC(=O)CSc2nc3ccccc3[nH]2)c1	Tb MetRS inh 6.2 | Tb MetRS conf 11.6 | Jurkat tox inactive | TbMetRS FP orth inactive
Cc1nc(NC(=O)CSc2ccc(-c3nc4ccccc4[nH]3)cn2)sc1C	Tb MetRS inh 19 | Tb MetRS conf 36 | Jurkat tox inactive | TbMetRS FP orth inactive
CCOc1cc(/C=C2\SC(=O)N=C2N)ccc1O	Tb MetRS inh 32.1 | Tb MetRS conf 43.7 | Jurkat tox inactive | TbMetRS FP orth 18.9
O=C(CSc1nnc2c(n1)[nH]c1ccccc12)NCc1ccccc1F	Tb MetRS inh 6.5 | Tb MetRS conf 44 | Jurkat tox inactive | TbMetRS FP orth 27
Cn1c(CCCOc2ccc(Cl)cc2Cl)nnc1SCC(=O)Nc1ccc(F)c(Cl)c1	none
CCC(C)c1ccc(-n2c(=O)c3ccccc3n3c(=S)[nH]nc23)cc1 (stereo not given)	none
